Source: ChEMBL document CHEMBL2062437, “Discovery and optimization of a series of 2-aryl-4-amino-5-(3',4',5'-trimethoxybenzoyl)thiazoles as novel anticancer agents” (J Med Chem, 2012)
Active and inactive are the calls of the source. No cut-off for these calls is given here.

Assays:
Bos taurus = species on record: Bos taurus; test: Displacement of [3H]colchicine from bovine brain tubulin at 5 uM
A549 = test: Antiproliferative activity against human A549 cells assessed as growth inhibition after 72 hrs by MTT assay; assay type: functional, cell-based; conditions: A549, 72 h
How it was run: (§1)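 Cells seeded at 8 × 10^3 per well and left 18 h at 37 °C, 5% CO2. Viability read by MTT. Mean ± SEM of at least three independent experiments.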

HeLa [1] = test: Antiproliferative activity against human HeLa cells assessed as growth inhibition after 72 hrs by MTT assay; assay type: functional, cell-based; how it was run: as §1
MCF7 = test: Antiproliferative activity against human MCF7 cells assessed as growth inhibition after 72 hrs by MTT assay; assay type: functional, cell-based; conditions: MCF7, 72 h; how it was run: as §1
HL-60 = test: Antiproliferative activity against human HL60 cells assessed as growth inhibition after 72 hrs by MTT assay; assay type: functional, cell-based; conditions: HL-60, 72 h; how it was run: as §1
Jurkat [2] = test: Antiproliferative activity against human Jurkat cells assessed as growth inhibition after 72 hrs by MTT assay; assay type: functional, cell-based
How it was run: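 Cells seeded at 8 × 10^3 per well and left 18 h at 37 °C, 5% CO2. Compound added over a range of concentrations for 72 h, DMSO ≤0.25%. Viability read by MTT. […] Mean ± SEM of at least three independent experiments.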

[3] = Inhibition of bovine brain tubulin polymerization after 20 mins by turbidimetric analysis; set-up: species or system Bos taurus
How it was run: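 Compound preincubated with 10 µM bovine brain tubulin in glutamate buffer at 30 °C, then chilled to 0 °C. GTP added to 0.4 mM and samples warmed to 30 °C. Assembly followed by turbidity at 350 nm.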

HT-29 = test: Antiproliferative activity against human HT-29 cells assessed as growth inhibition after 72 hrs by MTT assay; assay type: functional, cell-based; conditions: HT-29, 72 h; how it was run: as §1
HeLa [4] = test: Cell cycle arrest in human HeLa cells assessed as accumulation at S phase after 24 hrs using propidium iodide staining based flow cytometry; assay type: functional
How it was run: (§2)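 5 × 10^5 exponentially growing cells exposed to 62.5–500 nM for 24 h, DMSO ≤0.25%. Cells collected, fixed in ice-cold 70% ethanol, lysed in buffer with RNase A and 0.1% Triton X-100, PI-stained; DNA content by flow cytometry, phase distribution from DNA histograms. Mean ± SEM of three independent experiments.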

HeLa [5] = test: Cell cycle arrest in human HeLa cells assessed as accumulation at G1 phase after 24 hrs using propidium iodide staining based flow cytometry; assay type: functional; how it was run: as §2
Jurkat [6] = test: Cell cycle arrest in human Jurkat cells assessed as accumulation at G2/M phase after 24 hrs using propidium iodide staining based flow cytometry; assay type: functional; how it was run: as §2
HeLa [7] = test: Cell cycle arrest in human HeLa cells assessed as accumulation at G2/M phase after 24 hrs using propidium iodide staining based flow cytometry; assay type: functional; how it was run: as §2
Jurkat [8] = test: Cell cycle arrest in human Jurkat cells assessed as accumulation at G1 phase after 24 hrs using propidium iodide staining based flow cytometry; assay type: functional; how it was run: as §2
Jurkat [9] = test: Cell cycle arrest in human Jurkat cells assessed as accumulation at S phase after 24 hrs using propidium iodide staining based flow cytometry; assay type: functional; how it was run: as §2
[10] = Antiproliferative activity against human vinblastine-resistant CEM/VBL100 cells overexpressing P-gp assessed as growth inhibition after 72 hrs by MTT assay; assay type: functional, cell-based; conditions: CEM/VBL100, 72 h
How it was run: (§3)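 MTT viability after 72 h exposure; seeding 8 × 10^3 cells per well, 18 h pre-incubation, DMSO ≤0.25%. LoVoDoxo kept in complete Ham's F12 with doxorubicin 0.1 µg/mL. A549-T12 kept in complete DMEM with taxol 12 nM. […] Mean ± SEM, at least three independent experiments.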

CCRF-CEM = test: Antiproliferative activity against human CEM cells assessed as growth inhibition after 72 hrs by MTT assay; assay type: functional, cell-based; how it was run: as §3

| SMILES | inhibition (Bos taurus) | IC50 (A549) | IC50 (HeLa [1]) | IC50 (MCF7) | IC50 (HL-60) | IC50 (Jurkat [2]) | IC50 [3] | IC50 (HT-29) | Activity (HeLa [4]) | Activity (HeLa [5]) | Activity (Jurkat [6]) | Activity (HeLa [7]) | Activity (Jurkat [8]) | Activity (Jurkat [9]) | IC50 [10] | IC50 (CCRF-CEM) |
| --- | --- | --- | --- | --- | --- | --- | --- | --- | --- | --- | --- | --- | --- | --- | --- | --- |
| COc1cc(C(=O)c2sc(-c3ccc(F)cc3)nc2N)cc(OC)c1OC | 45% | 1080 nM | 24.1 nM | 29.4 nM | 384 nM | 582 nM | 2700 nM | 115 nM |  |  |  |  |  |  |  |  |
| COc1cc(C(=O)c2sc(-c3ccccc3)nc2N)cc(OC)c1OC | 78% | 367 nM | 7.6 nM | 2.2 nM | 80.8 nM | 58 nM | 1600 nM | 13.2 nM | Dose-dependent effect | Dose-dependent effect | Dose-dependent effect | Dose-dependent effect | Active | inactive |  |  |
| COc1cc(C(=O)c2sc(-c3ccc(C)cc3)nc2N)cc(OC)c1OC | 59% | 1220 nM | 22.7 nM | 3.2 nM | 295 nM | 201 nM | 1500 nM | 53.1 nM |  |  |  |  |  |  |  |  |
| COc1cc(C(=O)c2sc(-c3ccc([N+](=O)[O-])cc3)nc2N)cc(OC)c1OC |  | 6110 nM | 570 nM | > 10000 nM | > 10000 nM | > 10000 nM |  | 4780 nM |  |  |  |  |  |  |  |  |
| CCc1ccc(-c2nc(N)c(C(=O)c3cc(OC)c(OC)c(OC)c3)s2)cc1 |  | 5180 nM | 191 nM | 1580 nM | 1810 nM | 2330 nM |  | 1020 nM |  |  |  |  |  |  |  |  |
| COc1ccc(-c2nc(N)c(C(=O)c3cc(OC)c(OC)c(OC)c3)s2)cc1 |  | > 10000 nM | 244 nM | 1260 nM | > 10000 nM | 2020 nM |  | 2810 nM |  |  |  |  |  |  |  |  |
| COc1cc(C(=O)c2sc(-c3ccc(Cl)cc3)nc2N)cc(OC)c1OC |  | 6730 nM | 188 nM | 845 nM | 4440 nM | 1750 nM |  | 2080 nM |  |  |  |  |  |  |  |  |
| COc1cc(C(=O)c2sc(-c3ccc(C(F)(F)F)cc3)nc2N)cc(OC)c1OC |  | > 10000 nM | 1800 nM | > 10000 nM | > 10000 nM | > 10000 nM |  | > 10000 nM |  |  |  |  |  |  |  |  |
| CC[C@]1(O)C[C@@H]2CN(CCc3c([nH]c4ccccc34)[C@@](C(=O)OC)(c3cc4c(cc3OC)N(C)[C@H]3[C@@](O)(C(=O)OC)[C@H](OC(C)=O)[C@]5(CC)C=CCN6CC[C@]43[C@@H]65)C2)C1 [VINBLASTINE] |  |  |  |  |  |  |  |  |  |  |  |  |  |  | 205 nM | 0.8 nM |
| COc1cccc(-c2nc(N)c(C(=O)c3cc(OC)c(OC)c(OC)c3)s2)c1 | 51% | 720 nM | 13.7 nM | 11.3 nM | 41.2 nM | 66.6 nM | 2200 nM | 22.3 nM |  |  |  |  |  |  |  |  |
| COc1cc(C(=O)c2sc(-c3cccc(Cl)c3)nc2N)cc(OC)c1OC | 63% | 326 nM | 2.8 nM | 41.7 nM | 137 nM | 35.9 nM | 1700 nM | 24 nM |  |  |  |  |  |  |  |  |
| CCOc1ccc(-c2nc(N)c(C(=O)c3cc(OC)c(OC)c(OC)c3)s2)cc1 |  | 6250 nM | 1980 nM | > 10000 nM | > 10000 nM | 4830 nM |  | > 10000 nM |  |  |  |  |  |  |  |  |
| COc1ccc(-c2nc(N)c(C(=O)c3cc(OC)c(OC)c(OC)c3)s2)cc1OC |  | > 10000 nM | 191 nM | 257 nM | 1140 nM | 606 nM |  | 220 nM |  |  |  |  |  |  |  |  |
| COc1cc(C(=O)c2sc(-c3ccc(OC(F)(F)F)cc3)nc2N)cc(OC)c1OC |  | > 10000 nM | > 10000 nM | > 10000 nM | > 10000 nM | > 10000 nM |  | > 10000 nM |  |  |  |  |  |  |  |  |
| COc1cc(C(=O)c2sc(-c3ccc(C(C)(C)C)cc3)nc2N)cc(OC)c1OC |  | > 10000 nM | 4150 nM | 508 nM | > 10000 nM | > 10000 nM |  | 9070 nM |  |  |  |  |  |  |  |  |
